RGS4 pot – RGS4 potentiation or activation | actives 0.92% (n = 310,000) | HEK293 M3R/inducible RGS4, carbachol calcium flux Fluo4; stronger effect = lower value | B-score at 10 µM;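 active = B-score of the integrated calcium signal more than 4 SD below the library mean, with starting fluorescence not abnormally high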;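 also: negative B-score means reduced calcium response which marks RGS4 activation or potentiation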
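System: HEK293 FlpIn-TREx cells, stable M3R, doxycycline-inducible RGS4. Timing: overnight RGS4 induction, 30 min dye load 37 °C, 20 min compound RT. Also added: carbachol, ECmax concentration. Measured by: Fluo4 fluorescence kinetic imaging of calcium. Evaluation: integrated calcium ratio converted to B score.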
MrgX1 PAM – human MrgX1 positive allosteric modulation, primary screen; actives 0.63% (n = 310,000); AID 588675; MrgX1-HEK293, Fluo-4 calcium flux, FDSS; stronger effect = higher value; B-score at 10 µM; Q96LB2;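 active = plate-corrected calcium response at least 3 library SD above typical, normal starting fluorescence, not activating the receptor alone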;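 also: compound read alongside a low EC10 to EC30 dose of BAM8-22 agonist; peak minus trough fluorescence over baseline measured at the second addition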
Target sequence (Q96LB2 whole entry, looked up): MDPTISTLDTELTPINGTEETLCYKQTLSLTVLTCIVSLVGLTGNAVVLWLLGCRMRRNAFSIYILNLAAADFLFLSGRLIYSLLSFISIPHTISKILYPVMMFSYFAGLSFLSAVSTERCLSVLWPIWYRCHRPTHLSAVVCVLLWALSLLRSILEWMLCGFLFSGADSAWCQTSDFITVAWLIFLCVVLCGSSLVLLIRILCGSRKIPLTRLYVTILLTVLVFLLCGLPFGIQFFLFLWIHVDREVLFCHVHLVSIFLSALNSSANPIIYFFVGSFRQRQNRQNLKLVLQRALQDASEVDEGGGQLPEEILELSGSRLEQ
MrgX1 antag – human MrgX1 receptor antagonism, primary screen. actives 1.3% (n = 310,000). B-score at 10 µM. AID 588676. Q96LB2. MRGX1-HEK293 calcium flux, Fluo-4, BAM8-22 antagonism; stronger effect = lower value;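 active = calcium-response B-score plate-corrected more than 3 library SD below zero, starting fluorescence within 5 deviations, no agonist response on first addition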;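 also: peak minus trough fluorescence over baseline after final BAM8-22 challenge near maximal dose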
Cl transport mod – modulators of human KCC2 chloride dependent transport. Q9H2X9. KCC2 cells, thallium flux FluoZin-2 fluorescence. B-score of Tl+ flux slope (higher = more flux/activation; lower = inhibition) at 10 µM. actives 2.2% (n = 190,000). AID 1456;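 active = thallium flux slope and its plate-corrected score both differing from the plate sample mean at a set confidence after two filtering rounds, in either direction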;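 also: slope of fluorescence scaled to starting intensity during 10 to 20 s after thallium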
MrgX1 agonist – agonists of human MrgX1 receptor; Q96LB2; MrgX1-HEK293 cells, Fluo-4 calcium fluorescence, agonist mode; stronger effect = higher value; B-score at 10 µM; actives 0.44% (n = 310,000); AID 588627;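 active = calcium response B-score plate-corrected fluorescence ratio at least 3 library SD, with starting fluorescence B-score inside 5 SD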
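Material: HEK293 cells stably expressing human MrgX1 receptor | Quantity: 15,000 cells per well | Times: Cells plated overnight, dye loaded 0.5 h 37 °C, 0.5 h room temperature | Measured by: Kinetic Fluo-4 NW fluorescence of intracellular calcium | Control set: Positive and negative controls per plate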
RGS4 block – human RGS4 inhibition; P49798; HEK293 M3R/RGS4 inducible, Fluo-4 calcium flux; stronger effect = higher value; triggered by carbachol at its EC20; B-score at 10 µM; actives 0.45% (n = 310,000);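 active = B-score, a plate-corrected calcium signal, over three deviations above library mean, with baseline fluorescence within five deviations of library mean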;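 also: RGS4 expression induced by doxycycline in cells with stable M3 receptor; B-score is computed from the integrated fluorescence ratio over baseline after carbachol; higher B-score means a larger calcium signal and so more RGS4 inhibition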
Target sequence (P49798 whole entry, looked up): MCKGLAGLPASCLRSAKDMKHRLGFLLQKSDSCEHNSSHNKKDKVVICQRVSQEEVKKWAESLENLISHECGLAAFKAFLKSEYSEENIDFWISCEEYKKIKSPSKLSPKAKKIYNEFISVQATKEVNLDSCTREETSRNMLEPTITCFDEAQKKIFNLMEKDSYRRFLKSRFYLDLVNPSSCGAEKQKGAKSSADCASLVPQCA
RGS4 inh valid – validation of RGS4 inhibitors. HEK293 M3R/RGS4, carbachol calcium Fluo-4 fluorescence; carbachol added at its EC20; 0 = buffer wells, 100 = carbachol control. actives 65% (n = 1,700). shares compounds with RGS4 block. calcium response, % at 10 µM;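 active = duplicate-averaged calcium response above the buffer-only control mean plus 5 SD of those controls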;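 also: integrated fluorescence ratio F max minus min over baseline F0; higher response in RGS4-induced cells means RGS4 inhibition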
M3R Ca ctr – checks RGS4 inhibitor effects in non-induced HEK293 M3R cells; shares compounds with RGS4 block; carbachol calcium Fluo-4; submaximal (EC20) carbachol stimulus; buffer wells 0%, carbachol control wells 100%; activity (percent), % at 10 µM; actives 20% (n = 1,900); AID 493000; call rule not given here;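 also: RGS4 induction absent so cells express M3R without RGS4; higher means more calcium signal and flags a non-specific hit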
M3R basal Ca ctr – second RGS4 inhibitor counter-screen in uninduced cells lacking carbachol | AID 493001 | calcium response (agonist-mode artifact), % at 10 µM | HEK293 M3R/RGS4 non-induced, Fluo-4 calcium, no carbachol; normalised: buffer wells 0%, carbachol wells 100% | actives 22% (n = 1,900) | shares compounds with RGS4 block;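 active = duplicate-averaged calcium rise in uninduced cells above buffer wells' mean plus 5 SD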
Large screens that a line does not name were inactive (follow-up assays come after a bar, where shown). Only some compounds are listed: those with a hit (about 4.7% of all), similar ones and a draw of the others.

O=C(CCNc1ccc(F)cc1)c1ccco1	RGS4 block 5.39 | RGS4 inh valid 11.0% | M3R Ca ctr inactive | M3R basal Ca ctr inactive
NC(=O)CC(NC(=O)Cc1ccc(Br)cc1)c1ccc(NC2CCCCCC2)c([N+](=O)[O-])c1 (centres undefined)	none | RGS4 inh valid inactive | M3R Ca ctr inactive | M3R basal Ca ctr inactive
COc1cc(C2C(C#N)=C(N)Oc3c2c(-c2ccccc2)nn3-c2ccccc2)cc(OC)c1OC (centres undefined)	none | M3R Ca ctr inactive | M3R basal Ca ctr inactive
O=C(CC1C(=O)NCCN1C(=O)Nc1ccccc1)Nc1ccc(F)cc1 (centres undefined)	none | M3R Ca ctr inactive | M3R basal Ca ctr inactive
COc1ccc(C(=O)Nc2ccccc2C(=O)NCCN2CCOCC2)cc1OC	none (no result: Cl transport mod)
CCc1ccc(NC(=O)C(C)Sc2nc(-c3ccco3)c(C#N)c(=O)[nH]2)cc1 (centres undefined)	none (no result: Cl transport mod)
O=C(/C=C/c1ccc([N+](=O)[O-])cc1)c1ccco1	RGS4 block 11.3 (no result: Cl transport mod) | RGS4 inh valid 12.0% | M3R Ca ctr inactive | M3R basal Ca ctr inactive
O=C(NC1CCCC1)C(c1ccccn1)N(Cc1ccccc1F)C(=O)c1csnn1 (centres undefined)	none (no result: Cl transport mod)
COc1cc(C2/C(=C(\O)c3ccc4c(c3)OCCO4)C(=O)C(=O)N2c2nnc(C)s2)cc(OC)c1OC (centres undefined)	none (no result: Cl transport mod)
COc1ccc(-c2c(-c3ccc(O)cc3O)n[nH]c2C(F)(F)F)cc1	RGS4 block 10 | RGS4 inh valid 35% | M3R Ca ctr 35% | M3R basal Ca ctr 20%
Cc1nc(/N=C(\N)N(C)C)[nH]c(=O)c1C	none
CCSc1nc(N)c(C#N)c(-c2ccco2)c1C#N	RGS4 block 6.5 | RGS4 inh valid 7.0% | M3R Ca ctr inactive | M3R basal Ca ctr inactive
Cc1cccc(N2CCN(S(=O)(=O)c3c(C)noc3/C=C/N(C)C)CC2)c1C	none (no result: Cl transport mod)
CCOc1cc(/C=C2\CN(CC)C/C(=C\c3ccc(O)c(OCC)c3)C2=O)ccc1O	MrgX1 agonist 26.9, RGS4 block 11.7 (no result: Cl transport mod) | RGS4 inh valid 48.0% | M3R Ca ctr 36.5% | M3R basal Ca ctr 12.5%
Cc1ccc(C(=O)C(C)OC(=O)Cn2c(C)csc2=O)cc1 (centres undefined)	none (no result: Cl transport mod)
Oc1ccc(-n2cccc2/C=N/n2cnnc2)cc1	none
COc1cc(/C=C(/C(=O)c2cccs2)c2nc3ccccc3[nH]2)ccc1O	RGS4 block 9.2 | RGS4 inh valid 18% | M3R Ca ctr inactive | M3R basal Ca ctr inactive
O=C(CSc1nnc(-c2cccnc2)o1)Nc1cccc(F)c1	none (no result: Cl transport mod)
Cc1ccc(S(=O)(=O)N2CCN(C(=O)CC(C)C)CC2)cc1	none
CCOC(=O)c1c(-c2ccccc2)csc1NC(=O)CSc1nc(N)cc(N)n1	RGS4 block 5.5 | RGS4 inh valid 6.0% | M3R Ca ctr inactive | M3R basal Ca ctr inactive
COc1ccc(NC(=O)c2ccc(-n3cncn3)c([N+](=O)[O-])c2)cc1OC	none (no result: Cl transport mod)
O=C(/C(=C/c1ccc(Cl)cc1)c1nc2ccccc2[nH]1)c1cccs1	none
Cc1cc(C)c2nc(SCC#N)cc(C)c2c1	none
CCOC(=O)C1=C(c2ccccc2)NC(N)=NC1c1ccc(OCc2ccc(Cl)cc2)c(OC)c1 (centres undefined)	RGS4 block 8.93 | RGS4 inh valid 31.5% | M3R Ca ctr inactive | M3R basal Ca ctr 33.5%
CCCn1c(N)c(N(CCOC)C(=O)CSCC(=O)Nc2ccc(OC)cc2)c(=O)[nH]c1=O	none (no result: Cl transport mod)
Nc1cccc(C(=O)OCC(=O)Nc2cccc3c2C(=O)c2ccccc2C3=O)c1	RGS4 block 4.93 | RGS4 inh valid 5.0% | M3R Ca ctr inactive | M3R basal Ca ctr 13.5%
O=C(CC1C(=O)NCCN1C(=O)Nc1ccc(F)cc1)Nc1cc(Cl)ccc1Cl (centres undefined)	none | M3R Ca ctr inactive | M3R basal Ca ctr 10.0%
COCCCNC(=S)N(CCO)Cc1cc2cc3c(cc2[nH]c1=O)OCCO3	RGS4 block 5.2 (no result: Cl transport mod) | RGS4 inh valid inactive | M3R Ca ctr inactive | M3R basal Ca ctr inactive
Cc1csc(NC(=O)COCC(=O)O)c1-c1nc2ccccc2s1	RGS4 block 6.8 | RGS4 inh valid 22% | M3R Ca ctr inactive | M3R basal Ca ctr inactive
CCN(CC)CCN(Cc1cc2cc3c(cc2[nH]c1=O)OCCO3)C(=S)NCCCOC	none (no result: Cl transport mod) | RGS4 inh valid inactive | M3R Ca ctr inactive | M3R basal Ca ctr inactive
O=C1NC(=Nc2ccccc2Cl)S/C1=C\c1cccc([N+](=O)[O-])c1O	none (no result: Cl transport mod) | RGS4 inh valid inactive | M3R Ca ctr inactive | M3R basal Ca ctr inactive
CCOC(=O)[C@@H]1[C@H]2COc3ccccc3[C@H]2N2C(=O)N(c3cccc(F)c3)C(=O)[C@]12C	none (no result: Cl transport mod) | RGS4 inh valid inactive | M3R Ca ctr inactive | M3R basal Ca ctr inactive
CC(=O)N(C)Cc1ccc(C(=O)CCl)cc1	RGS4 block 11 | RGS4 inh valid 22% | M3R Ca ctr inactive | M3R basal Ca ctr 21%
Cc1csc(NC(=O)CCCC(=O)O)c1-c1nc2ccccc2s1	RGS4 block 6.2 | RGS4 inh valid 32% | M3R Ca ctr 48% | M3R basal Ca ctr inactive
COCCn1c(SCC(=O)Nc2cccc(C)n2)nnc1-c1ccco1	none
CCOc1ccc(-c2c(C(=O)N/N=C/c3ccc(C)cc3)nnn2-c2nonc2N)cc1	none | RGS4 inh valid inactive | M3R Ca ctr inactive | M3R basal Ca ctr inactive
NS(=O)(=O)c1cccc(C(=O)NC2CCSc3ccccc32)c1 (centres undefined)	none (no result: Cl transport mod)
CC(Sc1nc2ccccc2s1)C(=O)N(C)Cc1ccccc1 (centres undefined)	none (no result: Cl transport mod)
CCOc1ccc(NC(=O)CSc2ccccc2N)cc1	none

Assay outcomes from PubChem BioAssay.
